Structures can show the parent of a compound that is named as a salt.
Test system: Kir7.1
Assay: not given
Settings: read-out: IC50 Kir7.1; ref Lewis et al., [2009]; cited from earlier work

| SMILES | IC50 |
| --- | --- |
| O=[N+]([O-])c1ccc(CN2CCOCCOCCN(Cc3ccc([N+](=O)[O-])cc3)CCOCC2)cc1 [VU590, 7,13-bis[(4-nitrophenyl)methyl]-1,4,10-trioxa-7,13-diazacyclopentadecanedihydrochloride] | ~8 µM |

Biological target: T1, Kir1.1 (S44D) (Rattus norvegicus, UniProt P35560, S44D)
T1 sequence (P35560 1-391 S44D): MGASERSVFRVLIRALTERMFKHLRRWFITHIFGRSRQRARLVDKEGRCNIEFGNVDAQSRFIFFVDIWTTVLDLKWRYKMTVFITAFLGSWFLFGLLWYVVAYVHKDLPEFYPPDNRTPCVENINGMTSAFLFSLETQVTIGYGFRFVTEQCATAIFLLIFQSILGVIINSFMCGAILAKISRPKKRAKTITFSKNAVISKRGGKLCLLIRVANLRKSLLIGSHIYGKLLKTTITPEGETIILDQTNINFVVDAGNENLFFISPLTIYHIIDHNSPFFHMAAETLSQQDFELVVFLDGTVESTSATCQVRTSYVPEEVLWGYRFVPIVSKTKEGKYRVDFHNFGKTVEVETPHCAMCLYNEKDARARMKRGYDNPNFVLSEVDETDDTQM
Assay: Tl+ flux assay, tetracycline-inducible Kir1.1-S44D T-REx-HEK-293 cells
Format: cell-based
Settings: IC50 Kir1.1, Tl+ flux, mean ± SEM (n = 3)
In short: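 Monoclonal C1 T-REx-HEK-293 Kir1.1-S44D cells were grown in DMEM with 10% FBS, penicillin/streptomycin, 5 μg/mL blasticidin S and 250 μg/mL hygromycin. Channel expression was induced overnight with tetracycline. Cells were loaded with FluoZin-2 and pre-treated with test compound from 1:3 serial dilutions. Extracellular Tl+ was then added and fluorescence imaged kinetically at 20–23°C. CRC, mean ± SEM, n = 3.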

| SMILES | IC50 |
| --- | --- |
| Cc1ccc(OCC(O)Cn2c(=N)n(C)c3ccccc32)cc1 (centres unmarked) [Compound 25, 1-(2-imino-3-methyl-2,3-dihydro-1H-benzo[d]imidazol-1-yl)-3-(p-tolyloxy)propan-2-ol] | 13 ± 2.6 µM |
| Cc1ccccc1OCC(O)Cn1c(=N)n(Cc2ccccc2)c2ccccc21 (centres unmarked) [Compound 6, 1-(3-benzyl-2-imino-2,3-dihydro-1H-benzo[d]imidazol-1-yl)-3-(o-tolyloxy)propan-2-ol] | 11.9 ± 2.2 µM |
| N#Cc1cc(F)cc(OCC(O)Cn2c(=N)n(Cc3ccccc3)c3ccccc32)c1 (centres unmarked) [Compound 19, 3-(3-(3-benzyl-2-imino-2,3-dihydro-1H-benzo[d]imidazol-1-yl)-2-hydroxypropoxy)-5-fluorobenzonitrile] | 14.3 ± 1.5 µM |
| N#Cc1ccc(OCC(O)Cn2c(=N)n(Cc3ccccc3)c3ccccc32)cc1 (centres unmarked) [Compound 12, 4-(3-(3-benzyl-2-imino-2,3-dihydro-1H-benzo[d]imidazol-1-yl)-2-hydroxypropoxy)benzonitrile] | 15.7 ± 2.1 µM |
| COc1cccc(Cn2c(=N)n(CC(O)COc3ccc(C)cc3)c3ccccc32)c1 (centres unmarked) [Compound 24, 1-(2-imino-3-(3-methoxybenzyl)-2,3-dihydro-1H-benzo[d]imidazol-1-yl)-3-(p-tolyloxy)propan-2-ol] | 13.7 ± 4.4 µM |
| N=c1n(Cc2ccccc2)c2ccccc2n1CC(O)COc1cccc(Cl)c1 (centres unmarked) [Compound 18, 1-(3-benzyl-2-imino-2,3-dihydro-1H-benzo[d]imidazol-1-yl)-3-(3-chlorophenoxy)propan-2-ol] | 11.7 ± 2.1 µM |
| Cc1cc(C)cc(OCC(O)Cn2c(=N)n(Cc3ccccc3)c3ccccc32)c1 (centres unmarked) [Compound 20, 1-(3-benzyl-2-imino-2,3-dihydro-1H-benzo[d]imidazol-1-yl)-3-(3,5-dimethylphenoxy)propan-2-ol] | 16 ± 2 µM |
| N=c1n(Cc2ccccc2)c2ccccc2n1CC(O)CN1CCOCC1 (centres unmarked) [Compound 9, 1-(3-benzyl-2-imino-2,3-dihydro-1H-benzo[d]imidazol-1-yl)-3-morpholinopropan-2-ol] | > 100 µM |
| N=c1n(Cc2ccccc2)c2ccccc2n1CC(O)COc1ccccc1 (centres unmarked) [Compound 5, 1-(3-benzyl-2-imino-2,3-dihydro-1H-benzo[d]imidazol-1-yl)-3-phenoxypropan-2-ol] | 11.7 ± 4.1 µM |
| COc1ccc(OCC(O)Cn2c(=N)n(Cc3ccccc3)c3ccccc32)cc1 (centres unmarked) [Compound 13, 1-(3-benzyl-2-imino-2,3-dihydro-1H-benzo[d]imidazol-1-yl)-3-(4-methoxyphenoxy)propan-2-ol] | 12.7 ± 1.2 µM |
| N=c1n(Cc2ccc(Cl)cc2)c2ccccc2n1CC(O)COc1ccccc1 (centres unmarked) [Compound 22, 1-(3-(4-chlorobenzyl)-2-imino-2,3-dihydro-1H-benzo[d]imidazol-1-yl)-3-phenoxypropan-2-ol] | 14.7 ± 2.1 µM |
| COc1ccccc1OCC(O)Cn1c(=N)n(Cc2ccccc2)c2ccccc21 (centres unmarked) [Compound 21, 1-(3-benzyl-2-imino-2,3-dihydro-1H-benzo[d]imidazol-1-yl)-3-(2-methoxyphenoxy)propan-2-ol] | 19.3 ± 1.5 µM |

More lines, now with the values ahead:

| IC50 | SMILES |
| --- | --- |
| 6.97 ± 2 µM | Cn1c(=N)n(CC(O)COc2ccc(C(F)(F)F)cc2)c2ccccc21 (centres unmarked) [Compound 26, 1-(2-imino-3-methyl-2,3-dihydro-1H-benzo[d]imidazol-1-yl)-3-(4-(trifluoromethyl)phenoxy)propan-2-ol] |
| 7.57 ± 2.2 µM | N=c1n(Cc2ccccc2)c2ccccc2n1CC(O)COc1cc(F)cc(F)c1 (centres unmarked) [Compound 7, 1-(3-benzyl-2-imino-2,3-dihydro-1H-benzo[d]imidazol-1-yl)-3-(3,5-difluorophenoxy)propan-2-ol] |
| 11.2 ± 2.8 µM | Cc1cccc(OCC(O)Cn2c(=N)n(Cc3ccccc3)c3ccccc32)c1 (centres unmarked) [Compound 4, 1-(3-benzyl-2-imino-2,3-dihydro-1H-benzo[d]imidazol-1-yl)-3-(m-tolyloxy)propan-2-ol] |
| 6.13 ± 0.23 µM | N=c1n(Cc2ccccc2)c2ccccc2n1CC(O)COc1ccc(Cc2ccccc2)cc1 (centres unmarked) [Compound 10, 1-(3-benzyl-2-imino-2,3-dihydro-1H-benzo[d]imidazol-1-yl)-3-(4-benzylphenoxy)propan-2-ol] |
| 7.07 ± 2.3 µM | N=c1n(Cc2ccccc2)c2ccccc2n1CC(O)COc1ccc(Cl)cc1Cl (centres unmarked) [Compound 2, 1-(3-benzyl-2-imino-2,3-dihydro-1H-benzo[d]imidazol-1-yl)-3-(2,4-dichlorophenoxy)propan-2-ol] |
| 8.53 ± 1.7 µM | Cc1cc(OCC(O)Cn2c(=N)n(Cc3ccccc3)c3ccccc32)ccc1Br (centres unmarked) [Compound 16, 1-(3-benzyl-2-imino-2,3-dihydro-1H-benzo[d]imidazol-1-yl)-3-(4-bromo-3-methylphenoxy)propan-2-ol] |
| 6.53 ± 3.9 µM | N=c1n(Cc2ccc(Cl)cc2)c2ccccc2n1CC(O)COc1ccc(Cl)cc1 (centres unmarked) [Compound 23, 1-(3-(4-chlorobenzyl)-2-imino-2,3-dihydro-1H-benzo[d]imidazol-1-yl)-3-(4-chlorophenoxy)propan-2-ol] |
| 6.57 ± 3.8 µM | N=c1n(Cc2ccccc2)c2ccccc2n1CC(O)COc1ccc(Cl)cc1 (centres unmarked) [Compound 3, 1-(3-benzyl-2-imino-2,3-dihydro-1H-benzo[d]imidazol-1-yl)-3-(4-chlorophenoxy)propan-2-ol] |
| 5.23 ± 0.59 µM | N=c1n(Cc2ccccc2)c2ccccc2n1CC(O)COc1ccc(OCc2ccccc2)cc1 (centres unmarked) [Compound 11, 1-(3-benzyl-2-imino-2,3-dihydro-1H-benzo[d]imidazol-1-yl)-3-(4-(benzyloxy)phenoxy)propan-2-ol] |
| 8.27 ± 0.29 µM | N#Cc1ccc(F)c(OCC(O)Cn2c(=N)n(Cc3ccccc3)c3ccccc32)c1 (centres unmarked) [Compound 17, 3-(3-(3-benzyl-2-imino-2,3-dihydro-1H-benzo[d]imidazol-1-yl)-2-hydroxypropoxy)-4-fluorobenzonitrile] |
| 8.6 ± 1.2 µM | N=c1n(Cc2ccccc2)c2ccccc2n1CC(O)COc1ccccc1Cl (centres unmarked) [Compound 15, 1-(3-benzyl-2-imino-2,3-dihydro-1H-benzo[d]imidazol-1-yl)-3-(2-chlorophenoxy)propan-2-ol] |
| 6.77 ± 1.7 µM | CC(C)c1ccc(OCC(O)Cn2c(=N)n(Cc3ccccc3)c3ccccc32)cc1 (centres unmarked) [Compound 8, 1-(3-benzyl-2-imino-2,3-dihydro-1H-benzo[d]imidazol-1-yl)-3-(4-isopropylphenoxy)propan-2-ol] |
| 10.1 ± 2.9 µM | COc1cccc(OCC(O)Cn2c(=N)n(Cc3ccccc3)c3ccccc32)c1 (centres unmarked) [Compound 14, 1-(3-benzyl-2-imino-2,3-dihydro-1H-benzo[d]imidazol-1-yl)-3-(3-methoxyphenoxy)propan-2-ol] |

Test system: Kir1.1
Assay: not given
Settings: read-out: Kir1.1 inhibitor potency; ref Lewis et al., [2009]; cited from earlier work

| SMILES | IC50 |
| --- | --- |
| O=[N+]([O-])c1ccc(CN2CCOCCOCCN(Cc3ccc([N+](=O)[O-])cc3)CCOCC2)cc1 [VU590, 7,13-bis[(4-nitrophenyl)methyl]-1,4,10-trioxa-7,13-diazacyclopentadecanedihydrochloride] | ~0.3 µM |

Biological target: T2, Kir7.1-M125R (Homo sapiens, UniProt O60928, M125R)
T2 sequence (O60928 1-360 M125R): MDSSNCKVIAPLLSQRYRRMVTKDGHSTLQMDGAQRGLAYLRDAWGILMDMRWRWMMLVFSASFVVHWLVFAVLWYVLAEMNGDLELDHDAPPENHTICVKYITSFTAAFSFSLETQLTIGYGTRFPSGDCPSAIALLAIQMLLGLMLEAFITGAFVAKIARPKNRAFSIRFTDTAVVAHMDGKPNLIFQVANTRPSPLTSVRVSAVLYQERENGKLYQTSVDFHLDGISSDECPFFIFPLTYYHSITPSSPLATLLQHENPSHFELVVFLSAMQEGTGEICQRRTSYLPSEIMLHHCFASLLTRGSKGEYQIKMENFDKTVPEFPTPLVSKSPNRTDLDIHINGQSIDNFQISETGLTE
Assay: Tl+ flux assay, polyclonal Kir7.1-M125R T-REx-HEK-293 cells
Format: cell-based
Settings: not given

| activity toward Kir7.1 | SMILES |
| --- | --- |
| lost activity | N=c1n(Cc2ccccc2)c2ccccc2n1CC(O)CN1CCOCC1 (centres unmarked) [Compound 9, 1-(3-benzyl-2-imino-2,3-dihydro-1H-benzo[d]imidazol-1-yl)-3-morpholinopropan-2-ol] |
| lost activity | N=c1n(Cc2ccccc2)c2ccccc2n1CC(O)COc1ccc(OCc2ccccc2)cc1 (centres unmarked) [Compound 11, 1-(3-benzyl-2-imino-2,3-dihydro-1H-benzo[d]imidazol-1-yl)-3-(4-(benzyloxy)phenoxy)propan-2-ol] |
